This is an account of results in PubChem BioAssay AID651583 (The Scripps Research Institute Molecular Screening Center, 2012).

Structures are written as SMILES. Active and inactive are the calls of the source.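 Rule for the calls: active = Toxic to Huh-7.5 liver cells, with CC50, the dose killing half the cells, at most 24 µM; inactive = CC50 above 24 µM.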

The subject of this test is Huh-7.5 viability, XTT absorbance. Kind of test: Huh-7.5 cell cytotoxicity, late-stage follow-up, cytotoxicity control for HCV core dimerization inhibitor project, XTT absorbance, powder samples (AID 651583). In short, it runs like this:
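Material – Huh-7.5 cell line, viability by mitochondrial dehydrogenase activity · Replication – triplicate wells per concentration · Measure – CC50 from four-parameter sigmoidal fit of % inhibition versus DMSO · Benchmarks – DMSO control, cell-free compound blanks · Times – 72 h compound exposure at 37 °C · Technique – XTT-PMS absorbance, 450/650 nm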
(In general: Tetrazolium dyes change colour on reduction, which living cells bring about.)
For orientation: CC50 means the concentration giving 50% cytotoxicity. Regarding `Cc1ccc(Cc2c(C)nc3nc(SCC(=O)NCCN4CCCN(S(=O)(=O)c5ccccc5)CC4)nn3c2C)cc1`, the CC50 was 9.51 µM.
Consider `Cc1ccc(Cc2c(C)nc3nc(SCC(=O)NCCN4CCCN(S(C)(=O)=O)CC4)nn3c2C)cc1`, for which the CC50 was 193 µM (inactive).
For `Cc1ccc(Cc2c(C)nc3nc(SCC(=O)NCCN4CCOCC4)nn3c2C)cc1`, the CC50 is > 12 µM (inactive).
On to `Cc1ccc(Cc2c(C)nc3nc(SCC(=O)NCCN4CCN(CCc5ccccc5)CC4)nn3c2C)cc1`, for which the CC50 is > 36 µM (inactive).
On to `Cc1ccc(Cc2c(CCc3ccccc3)nc3nc(SC(Cc4ccccc4)C(=O)NCCN4CCOCC4)nn3c2C)cc1` (stereo unspecified), for which the CC50 was 22.1 µM.
For the compound `Cc1ccc(Cc2c(C)nc3nc(SCC(=O)NCCN4CCCCCC4)nn3c2C)cc1`, the CC50 is 42.6 µM (inactive).
In the case of `Cc1ccc(Cc2c(C)nc3nc(SCC(=O)NCCN4CCN(Cc5ccc(F)cc5)CC4)nn3c2C)cc1`, the CC50 is 180 µM (inactive).
Take `Cc1ccc(Cc2c(C)nc3nc(SCC(=O)NCCN4CCNCC4)nn3c2C)cc1`: the CC50 is 33.8 µM (inactive).
The same measure for `Cc1ccc(Cc2c(C)nc3nc(SCC(=O)NCCN4CCN(Cc5ccc(Cl)cc5)CC4)nn3c2C)cc1`: > 4 µM (inactive).
With `Cc1ccc(Cc2c(C)nc3nc(SCC(=O)NCCN4CCCN(S(=O)(=O)c5ccc(C)cc5)CC4)nn3c2C)cc1`, the CC50 is 13.8 µM.
Turning to `Cc1ccc(Cc2c(C)nc3nc(SCC(=O)NCCN4CCN(S(=O)(=O)c5ccccc5)CC4)nn3c2C)cc1`, the CC50 was 37.6 µM (inactive).
